This note sets out measurements from ChEMBL document CHEMBL3870302, “Computer-aided identification, synthesis and evaluation of substituted thienopyrimidines as novel inhibitors of HCV replication” (Eur J Med Chem, 2016).

Structures are written as SMILES. pEC50: −log10 of the molar value.

Data set [1] has as its system Hepatitis C virus. Kind of data set: Antiviral activity against Hepatitis C virus genotype 1b infected in human HuH5.2 cells after 72 hrs by luciferase reporter gene assay. Type of data set: functional, cell-based, Hepacivirus hominis. Conditions: Hepatitis C virus, genotype 1b, Huh-5-2, 72 h. Put shortly: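 Huh 5-2 cells with genotype 1b I389luc-ubi-neo/NS3-3'/5.1 subgenomic replicon, seeded 6 500 cells/well in DMEM/10% FCS without Geneticin, overnight 37 °C. Compound (DMSO stock diluted in medium) in 1:5 four-step or 1:2 eight-step series, 72 h. Cells PBS-washed, lysed 5 min, luciferase luminescence read, converted to % untreated control; EC50 from dose-response curve, mean of ≥2 independent experiments.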
A general note: In a reporter assay the amount or activity of a reporter protein is the signal.

The nature of data set [2]: Cytotoxicity against human HuH5.2 cells assessed as reduction in metabolic activity after 72 hrs by MTS assay. Type of data set: toxicity, cell-based, Huh-5-2. The conditions noted are these: HuH5.2 cells. In outline:
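Run in parallel with the replicon assay: Huh 5-2 replicon cells, 6 500 cells/well, compound series for 72 h at 37 °C, 5% CO2. Medium then replaced with 5% MTS in phenol red-free medium for 1.5 h. Absorbance at 498 nm expressed as % untreated cells; CC50 from dose-response curve as 50% reduction in metabolic activity, mean of ≥2 experiments.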

Data set [3] is described as follows: Selectivity index, ratio of CC50 for human HuH5.2 cells to EC50 for hepatitis C virus genotype 1b infected in human HuH5.2 cells. Type of data set: toxicity, cell-based. The conditions noted are these: HuH5.2 cells, read-out: Ratio CC50/EC50. In outline: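 Ratio of CC50 (MTS metabolic read-out, 72 h) to EC50 (replicon luciferase read-out, 72 h), both measured in parallel on Huh 5-2 genotype 1b replicon cells.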

On to `CCOc1ccc2sc(NS(=O)(=O)c3ccc(OC)c(OC)c3)nc2c1`, for which, in data set [1], the negative-log EC50 (pEC50) – broadly, the EC50 on a negative log10 scale, so that one unit is a factor of ten – is less than 3.90 and the 90% effect concentration (EC90) (usually the concentration needed for an effect of 90%) was greater than 127 µM. The 50% cytotoxic concentration (CC50) (in general, the concentration at which the toxic effect on the cells reaches its halfway point) at 72 h in data set [2] was greater than 127 µM.
On to `COc1ccc(-c2c3c(nc4sc5c(O)nc(C)nc5c24)CCC3)cc1`, for which, in data set [1], the negative logarithm of the EC50 (pEC50) was 4.68. Besides, the CC50 at 72 h in data set [2] turned out to be 128 µM. For the same compound, in data set [3], the selectivity ratio amounted to 6.1.
For the compound `COc1ccc(-c2c(C#N)c(SCC(N)=O)nc3c2CCCC3)cc1`, in data set [1], the pEC50 is 3.89 and the EC90 was greater than 142 µM. Further, the 50% cytotoxic concentration (CC50) at 72 h in data set [2] is greater than 142 µM. Besides, the selectivity ratio in data set [3] was greater than 1.1.
Consider `O=C(CCN1C(=O)c2cccc3cccc(c23)C1=O)N1CCN(Cc2ccc3c(c2)OCO3)CC1`, for which, in data set [1], the pEC50 is 4.49. For the same compound, the CC50 at 72 h in data set [2] was greater than 106 µM. The selectivity ratio in data set [3] is greater than 3.3.
The matching figures for `CC(=O)Nc1ccc(/C=C2\C=C(C(O)c3ccc(NC(C)=O)cc3)c3ccccc32)cc1` (centres undefined): 4.67, 48.8 µM and 2.3.
For `O=S(=O)(Nc1ccc(O)c(Sc2ncn[nH]2)c1)c1cccc2ccccc12` the same measures were 4.37, greater than 126 µM and greater than 2.9.
In data set [1], `O=C(Nc1ccc(S(=O)(=O)O)c2ccccc12)c1ccc(C(=O)Nc2ccc(S(=O)(=O)O)c3ccccc23)cc1` gave a pEC50 of less than 4.07 and an EC90 greater than 86 µM. In addition, in data set [2], the CC50 at 72 h was greater than 86 µM.
`O=C(NNc1ncnc2sc3c(c12)CCCC3)c1cccs1` had a pEC50 in data set [1] of 4.51. Also, in data set [2], the half-maximal cytotoxic concentration (CC50) at 72 h was determined as 36.7 µM. Besides, the selectivity ratio in data set [3] came to 1.2.
Turning to `COc1ccc(C(N)=O)cc1NS(=O)(=O)c1cccc2cccnc12`, in data set [1], the negative logarithm of the EC50 (pEC50) was less than 3.85 and the 90% effect concentration (EC90) is greater than 140 µM. Further, the cytotoxic concentration (CC50) at 72 h in data set [2] is greater than 140 µM.
For `CCc1ccc(S(=O)(=O)Nc2cc3c(C(=O)OC)c(C)oc3c3ccccc23)cc1`, the negative-log EC50 (pEC50) in data set [1] is 5.96. Moreover, the 50% cytotoxic concentration (CC50) at 72 h in data set [2] was determined as 4.7 µM. The selectivity ratio in data set [3] is 4.3.
In data set [1], `O=C(NNc1ncnc2sc3ccccc3c12)c1ccccc1O` had a pEC50 of 6.08 and an EC90 of 1.6 µM. Also, the cytotoxic concentration (CC50) at 72 h in data set [2] is 108 µM. Further, in data set [3], the selectivity ratio was 130.
Consider `C/C(=N\Nc1ncnc2sc3c(c12)CCCC3)c1ccco1`, for which the pEC50 in data set [1] is 4.74. Moreover, in data set [2], the CC50 at 72 h worked out at 58.9 µM. Also, the selectivity ratio in data set [3] amounted to 3.2.
As to `c1cnc2c(Nc3ncnc4sc5c(c34)CCCC5)cccc2c1`, in data set [1], the pEC50 was 3.73 and the EC90 was greater than 100 µM. Moreover, in data set [2], the CC50 at 72 h is greater than 301 µM. Further, the selectivity ratio in data set [3] is greater than 1.6.
For `C/C(=N\Nc1ncnc2sc3c(c12)CCCC3)c1ccc[nH]1` the same measures were 5.28, 12.8 µM, 19.5 µM and 3.7.
For `C/C(=N\Nc1nc(C)nc2sc3c(c12)CCCC3)c1ccccc1O` the same measures were 3.94, greater than 94.6 µM, greater than 284 µM and greater than 2.5.
For `C/C(=N/Nc1ncnc2sccc12)c1cnccn1` the same measures were 5.30, 1.79 µM, 9.01 µM and 1.8.
In the case of `COC(=O)c1ccc(N2C(=O)CC(S/C(=N\c3ccccc3)NCc3ccc4c(c3)OCO4)C2=O)cc1` (centres undefined), the negative logarithm of the EC50 (pEC50) in data set [1] is 4.89. Further, the 50% cytotoxic concentration (CC50) at 72 h in data set [2] worked out at 62.6 µM. The selectivity ratio in data set [3] is 4.9.
For `CCOc1cccc(C(=O)Nc2cc(C(=O)OC)ccc2N2CCN(CC)CC2)c1` the same measures were 4.41, 61.7 µM and 1.6.
In data set [1], `C/C(=N/Nc1ncnc2sc(C)c(C)c12)c1ccccc1O` gave a pEC50 of 6.42 and an EC90 of less than 1.28 µM. Further, the 50% cytotoxic concentration (CC50) at 72 h in data set [2] came to 93.6 µM. The selectivity ratio in data set [3] is 244.
On to `COc1ccc(/C(C)=N/NC(=O)c2cc(O)cc(O)c2)c(OC)c1`, for which, in data set [1], the pEC50 was less than 3.82 and the EC90 was greater than 151 µM. The CC50 at 72 h in data set [2] is greater than 151 µM.
The compound `CCOc1cc(C)c(S(=O)(=O)N2CCN(Cc3ccc4c(c3)OCO4)CC2)cc1C` showed a pEC50 in data set [1] of 4.46. Moreover, in data set [2], the CC50 at 72 h was greater than 116 µM. For the same compound, the selectivity ratio in data set [3] is greater than 3.4.
Take `CCOC(=O)c1cnc2c(ccc3ccccc32)c1Nc1ccc(C(=O)OC)cc1`: in data set [1], the negative logarithm of the EC50 (pEC50) is 4.96. The CC50 at 72 h in data set [2] turned out to be 56.2 µM. Also, in data set [3], the selectivity ratio was 5.2.
For `C/C(=N/Nc1ncnc2sc(Cl)c(C)c12)c1ccccc1O` the same measures were 6.77, greater than 9.01 µM and greater than 56.1.
In the case of `Cc1nc(NNC(=O)c2ccccn2)c2c3c(sc2n1)CCCC3`, in data set [1], the negative-log EC50 (pEC50) is 7.11 and it took 0.32 µM to reach the 90% level (EC90). In data set [2], the 50% cytotoxic concentration (CC50) at 72 h was greater than 2.95 µM. In addition, in data set [3], the selectivity ratio is greater than 38.1.
The matching figures for `O=C(NNc1ncnc2sc3c(c12)CCC3)c1cnccn1`: 7.02, less than 0.256 µM, 2.97 µM and 31.4.
`C/C(=N\Nc1ncnc2sc3c(c12)CCCC3)c1ccc(O)cc1`: in data set [1], the negative-log EC50 (pEC50) is less than 3.53 and the EC90 is greater than 295 µM. The half-maximal cytotoxic concentration (CC50) at 72 h in data set [2] was greater than 295 µM.
As to `Cc1cc(O)cc(O)c1/C=N/NC(=O)COc1ccc2ccccc2c1`, in data set [1], the negative logarithm of the EC50 (pEC50) is 5.72. Also, in data set [2], the CC50 at 72 h was found to be 51.9 µM. Also, the selectivity ratio in data set [3] was 27.3.
Compound `C/C(=N\Nc1ncnc2sc3c(c12)CCCC3)c1cccs1` had a negative logarithm of the EC50 (pEC50) in data set [1] of 4.64. Also, the CC50 at 72 h in data set [2] is 46 µM. Further, the selectivity ratio in data set [3] worked out at 2.
The matching figures for `O=C(/C=C(/C(=O)O)c1ccccc1)Nc1ccc(N2CCN(CCO)CC2)cc1`: 4.19, greater than 126 µM and greater than 0.19.
Consider `O=C(N/N=C\c1cccnc1)c1cc(-c2ccc3c(c2)OCO3)n[nH]1`, for which, in data set [1], the pEC50 was less than 3.83 and the 90% effect concentration (EC90) was greater than 149 µM. Also, the cytotoxic concentration (CC50) at 72 h in data set [2] is greater than 149 µM.
As to `O=C(NNc1ncnc2sc3ccccc3c12)c1ccccn1`, in data set [1], the negative logarithm of the EC50 (pEC50) is 6.34 and the 90% effect level (EC90) was put at 1.01 µM. Moreover, the half-maximal cytotoxic concentration (CC50) at 72 h in data set [2] turned out to be 1.54 µM. For the same compound, the selectivity ratio in data set [3] came to 3.3.
For the compound `CCOc1cc(C2C(C(=O)OC)=C(C)NC3=C2C(=O)CC(c2ccc(OC)c(OC)c2)C3)ccc1O` (centres undefined), in data set [1], the pEC50 is 4.44. For the same compound, in data set [2], the CC50 at 72 h was greater than 101 µM. Moreover, the selectivity ratio in data set [3] is greater than 2.8.
In data set [1], `C/C(=N/Nc1ncnc2sc3c(c12)CCC3)c1cnccn1` had a pEC50 of 6.16 and an EC90 of less than 0.839 µM. Also, the CC50 at 72 h in data set [2] was 1.12 µM. In addition, in data set [3], the selectivity ratio turned out to be 1.6.
For `O=C(NNc1ncnc2sccc12)c1cc(O)ccc1O` the same measures were 5.56, 9.4 µM, greater than 165 µM and greater than 60.
In data set [1], `COc1cc2nc(CN3CCC(C(N)=O)CC3)[nH]c(=O)c2cc1OC` showed a negative logarithm of the EC50 (pEC50) of less than 3.84 and an EC90 greater than 144 µM. The CC50 at 72 h in data set [2] was greater than 144 µM.
`CCC[C@H](NC(=O)[C@@H]1[C@H]2CCC[C@H]2CN1C(=O)[C@@H](NC(=O)[C@@H](NC(=O)c1cnccn1)C1CCCCC1)C(C)(C)C)C(=O)C(=O)NC1CC1` [TELAPREVIR]: in data set [1], the pEC50 was 6.10. For the same compound, the selectivity ratio in data set [3] came out at 58.8.
